Measured values: article PMC3800034 (Journal of medicinal chemistry, 2013)
Entries after “also recorded” stand apart in the source; their conditions may differ.

Key:
neutrophil migration = conditions: cited from earlier work
OXE receptor [1] = conditions: cited from earlier work
OXE receptor [2] = target: OXE receptor (Homo sapiens, UniProt Q8TDS5); assay type: cell-based
[3] = tested on: response of neutrophils to LTB4; assay: LTB4-induced calcium mobilization in human neutrophils; assay type: cell-based; conditions: compound 10 µM, LTB4 10 nM
Summary of the method: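 Neutrophils from whole blood of healthy human donors, suspended in phosphate-buffered saline, loaded with indo-1, and moved to a cuvette with CaCl₂ (1.8 mM) and MgCl₂ (1 mM) 5 min before the run. Fluorescence was read at 37 °C in a spectrofluorimeter. After a stable baseline, vehicle or test compound was added, then LTB4 (10 nM) 2 min later. Digitonin followed to give maximal response.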

Sequence of OXE receptor (Homo sapiens, UniProt Q8TDS5) (Q8TDS5 whole entry): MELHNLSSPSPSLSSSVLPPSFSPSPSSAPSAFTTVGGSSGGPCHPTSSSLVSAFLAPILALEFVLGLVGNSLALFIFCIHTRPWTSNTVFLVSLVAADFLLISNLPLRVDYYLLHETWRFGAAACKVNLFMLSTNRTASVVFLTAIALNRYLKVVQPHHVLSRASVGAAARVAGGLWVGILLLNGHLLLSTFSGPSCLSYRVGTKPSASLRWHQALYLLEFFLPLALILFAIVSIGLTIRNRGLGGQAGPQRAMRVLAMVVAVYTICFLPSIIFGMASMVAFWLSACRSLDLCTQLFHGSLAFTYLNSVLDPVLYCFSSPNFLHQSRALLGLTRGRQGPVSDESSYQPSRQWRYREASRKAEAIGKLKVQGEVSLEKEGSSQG

CCCCC/C=C\C[C@H](O)/C=C/C=C\C=C\C(=O)CCCC(=O)O [5-oxo-12S-HETE 6, 5-oxo-12S-HETE]
effect on 5-oxo-ETE-induced neutrophil migration (neutrophil migration): inhibited
effect on intracellular Ca++ levels in neutrophils (OXE receptor [1]; compound alone): virtually no effect
block of 5-oxo-ETE-induced Ca++ mobilization (OXE receptor [1]; neutrophils): low µmolar range

O=C(O)CCCC(=O)n1ccc2ccccc21 [Compound 10, 5-(1H-indol-1-yl)-5-oxopentanoic acid]
mobilization of intracellular calcium by the compound alone (agonist activity) (OXE receptor [2]; compound 30 µM added to neutrophils): neither mobilized intracellular calcium
effect on the response to 5-oxo-ETE (antagonist activity) (OXE receptor [2]; compound 30 µM, 5-oxo-ETE 10 nM added 2 min later): nor altered the response to 5-oxo-ETE; also recorded: does not affect calcium mobilization

CCCCCCc1cc2ccccc2n1C(=O)CCCC(=O)O [Compound 26, 5-(2-Hexyl-1H-indol-1-yl)-5-oxo-valeric acid]
effect on the response of neutrophils to LTB4 [3]: virtually no effect
inhibition of the effect of 5-oxo-ETE (OXE receptor [2]; compound 1 µM, 5-oxo-ETE 10 nM): substantially inhibited
inhibition of the response to 5-oxo-ETE (OXE receptor [2]; compound 10 µM, 5-oxo-ETE 10 nM): completely inhibiting

CCCCCCc1cc2ccc(Cl)cc2n1C(=O)CCCC(=O)O [Compound 39, 5-(6-Chloro-2-hexyl-1H-indol-1-yl)-5-oxo-valeric acid]
IC50 (OXE receptor [2]): 400 ± 30 nM
increase in potency compared with non-chlorinated compound 26 (OXE receptor [2]; 5-oxo-ETE-induced calcium mobilization, IC50 ratio): about 4 fold
